Published values pooled from the literature.
Target: Tyrosine-protein kinase ZAP-70 (ZAP70, Homo sapiens, UniProt P43403)
Residues used in one study (P43403 1-619): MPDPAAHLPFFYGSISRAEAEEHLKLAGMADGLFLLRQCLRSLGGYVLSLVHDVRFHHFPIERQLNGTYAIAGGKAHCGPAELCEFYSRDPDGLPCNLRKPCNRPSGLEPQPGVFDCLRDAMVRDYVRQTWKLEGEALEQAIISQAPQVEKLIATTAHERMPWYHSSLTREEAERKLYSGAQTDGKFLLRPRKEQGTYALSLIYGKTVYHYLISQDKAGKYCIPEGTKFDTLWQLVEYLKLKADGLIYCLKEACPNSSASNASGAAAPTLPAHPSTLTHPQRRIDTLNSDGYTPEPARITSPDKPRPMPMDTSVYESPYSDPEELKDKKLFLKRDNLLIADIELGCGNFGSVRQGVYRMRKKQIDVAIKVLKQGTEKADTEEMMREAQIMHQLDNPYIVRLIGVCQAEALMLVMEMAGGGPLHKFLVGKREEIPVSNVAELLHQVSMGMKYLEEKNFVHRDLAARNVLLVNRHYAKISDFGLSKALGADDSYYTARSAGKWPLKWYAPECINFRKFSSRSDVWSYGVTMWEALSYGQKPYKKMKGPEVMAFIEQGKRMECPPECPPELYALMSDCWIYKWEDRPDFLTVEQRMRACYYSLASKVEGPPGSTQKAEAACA

For CCCS(=O)(=O)Nc1ccc(F)c(C(=O)c2c[nH]c3ncc(-c4ccc(Cl)cc4)cc23)c1F, the inhibition was less than 10% (enzyme activity, inhibitor; 1 µM).
With CNC(=O)c1cc(Oc2ccc(NC(=O)Nc3ccc(Cl)c(C(F)(F)F)c3)cc2)ccn1 the inhibition was -42% (enzyme activity, inhibitor; 10 µM).
For FC(F)(F)Oc1cccc(-c2cnc3ccc(-c4ccncc4)nn23)c1, the activity vs control was 104% (enzyme activity, inhibitor, radiometric; 5 µM).
With Cc1noc([C@H]2C[C@@H](c3ccc(C(F)(F)F)cc3)CN(C(=O)N3CCS(=O)(=O)C3)C2)n1 the remaining binding was 100% (cell-free assay, competition with immobilised ligand; 1 µM).
The remaining signal of O=C1NC(=O)c2cc(Nc3ccc(F)cc3)c(Nc3ccc(F)cc3)cc21 is reported as 78.8% (cell-free assay; 0.5 µM).
With CCN(CC)CCNC(=O)c1c(C)[nH]c(/C=C2\C(=O)Nc3ccc(F)cc32)c1C the remaining activity was 110% (enzyme activity, inhibitor; 1 µM).
With CN1CC(Oc2cnc(C#N)cc2-c2ccn3nc(NC(=O)C4CC4)cc3c2)C1 the inhibition was 8% (enzyme activity, inhibitor; 1 µM).
With O=C(Nc1cnn(-c2csc(C(=O)NC3COC3)c2)c1)Nc1c(F)cccc1Cl the remaining activity was 104% (enzyme activity, inhibitor; 5 µM).
For CC(C)(C)c1nc(-c2cccc(NS(=O)(=O)c3c(F)cccc3F)c2F)c(-c2ccnc(N)n2)s1, the remaining activity was 92% (enzyme activity, inhibitor, radiometric; 1 µM).
With COc1cc(Cl)c(C(=O)N[C@@H](CN[C@H]2CC[C@@H](N)CC2)Cc2ccc(C#N)cc2)cc1-c1ccc(CN[C@H](C)c2ccc(C)cc2)o1 the remaining activity was 93% (enzyme activity, inhibitor; 1 µM).
For CCN(CC)c1ccc(C2=NNC(=O)CC2C)cc1[N+](=O)[O-] (stereo not drawn), the remaining activity was 67% (enzyme activity, inhibitor; 10 µM).
CC(=O)N1CCC(c2ccc(C(=O)NC(=N)N)cc2C(F)(F)F)CC1 has a remaining binding of 100% (cell-free assay, competition with immobilised ligand; 1 µM).
The remaining activity of COc1cc(Nc2cnc(C#N)c(O[C@H](C)CN(C)C)n2)ncc1-c1cnn(C)c1 is reported as 103% (enzyme activity, inhibitor, radiometric; 10 µM).
The remaining binding of C[C@H](c1ccc(F)cc1)N(Cc1cccc(C(=O)O)c1)C(=O)c1cnc2ccccc2c1 is reported as 96% (cell-free assay, competition with immobilised ligand; 1 µM).
The remaining signal of O=C1Nc2ccc(Cl)cc2C1=Cc1cc(Cl)c(O)c(Cl)c1 is reported as 95% (cell-free assay; 0.5 µM).
Cc1cnc(NC2CCOCC2)nc1-n1cnc(C(=O)NC(CN)c2cc(F)cc(Cl)c2)c1 (stereo not drawn) gave a remaining activity of 115% (enzyme activity, inhibitor, radiometric; 1 µM).
Cc1[nH]c(/C=C2\C(=O)Nc3ccc(F)cc32)c(C)c1C(=O)N[C@H]1CCN(C(=O)N(C)C)C1 has a remaining activity of 116% (enzyme activity, inhibitor; 1 µM).
The inhibition of CNCc1ccc(-c2cc(-c3nc(-c4ccc(S(=O)(=O)C(C)C)cc4)cnc3N)on2)cc1 is reported as 0% (enzyme activity, inhibitor; 2 µM).
With Cc1ccc(Nc2nccc(N(C)c3ccc4c(C)n(C)nc4c3)n2)cc1S(N)(=O)=O the remaining activity was 92.6% (enzyme activity, inhibitor; 0.5 µM).
The inhibition of COc1cc2ncnc(Nc3ccc(Oc4ccccc4)cc3C)c2cc1OC is reported as 0% (enzyme activity, inhibitor; 1 µM).
COc1ccc2c(c1)O[C@H](c1ccc(OC)c(OC)c1)C[C@@H]2NC(=O)C1(c2ccc3c(c2)OC(F)(F)O3)CC1 has a remaining binding of 93% (cell-free assay, competition with immobilised ligand; 1 µM).
With CCN(CC)CCNC(=O)c1c(C)[nH]c(/C=C2\C(=O)Nc3ccc(F)cc32)c1C the inhibition was 2% (enzyme activity, inhibitor; 0.3 µM).
For Cc1cc(C)c(-n2ccn3nc(-c4cccnc4)cc23)cc1NC(=O)c1cc(C#N)cc(S(F)(F)(F)(F)F)c1, the remaining binding was 79.9% (cell-free assay, competition with immobilised ligand; 0.1 µM).
CS(=O)(=O)Nc1cccc(-c2csc(NC(=O)CSc3nc4nccnc4c(=O)n3CCc3ccccc3)n2)c1 has an inhibition of 9% (enzyme activity, inhibitor; 10 µM).
O=C(Nc1ccc(Oc2ccc(F)cc2)cc1)N1CCc2ncccc2[C@H]1c1ccc(F)cc1 has a remaining binding of 91% (cell-free assay, competition with immobilised ligand; 1 µM).
COc1cc(/C=C/C(=O)CC(=O)/C=C/c2ccc(O)c(OC)c2)ccc1O has an activity vs control of 108% (enzyme activity, inhibitor; 1 µM).
With O=C(NS(=O)(=O)c1ccc(NCC2CCOCC2)c([N+](=O)[O-])c1)c1ccc(N2CCN(Cc3ccc(C(F)(F)F)cc3-c3ccc(Cl)cc3)CC2)cc1Oc1cnc2[nH]ccc2c1 the remaining binding was 82% (cell-free assay, competition with immobilised ligand; 1 µM).
For Cc1sc(C(=O)NC2COC2)cc1-n1cc(NC(=O)Nc2c(F)cccc2Cl)cn1, the remaining activity was 103% (enzyme activity, inhibitor; 10 µM).
Cc1c(NC(=O)c2cc(C(N)=O)nc3cc(F)ccc23)c(C(F)(F)F)nn1Cc1ccc(C(C)(C)C)cc1 has a remaining binding of 100% (cell-free assay, competition with immobilised ligand; 1 µM).
The remaining signal of Nc1ncnc2occ(-c3ccc(NC(=O)Nc4cc(C(F)(F)F)ccc4F)cc3)c12 is reported as 2.4% (cell-free assay, inhibitor; 20 µM).
